Assay results taken from ChEMBL document CHEMBL1133719, “Synthesis and preliminary biological evaluations of CC-1065 analogues: effects of different linkers and terminal amides on biological activity” (J Med Chem, 2000).
“And” between values parts separate entries of the source, which are not always exact repeats. Equal values may be shown once.

What was measured:
Mus musculus [1] = assay: Antitumor activity was tested in mice and percent increase of life span at a dose of 50 ug/kg was reported; format: functional
In short: (§1)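 B16BL6 cells were cultured as monolayers, and 10⁶ cells were injected ip on day 0 into female BDF1 mice (4-6 weeks, 8 per group). Drug in dimethylacetamide was diluted in DMA/Cremophor/water (1:5:44) and 0.1 mL given ip on days 1, 5 and 9. %ILS came from median survival of dying animals; 90-day survivors were counted; mean weight change covered days 1-10.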

Hs-578T = assay: Cytotoxicity against NCI tumor panel, HS 578T breast cancer cell line; format: functional, cell-based; conditions: Homo sapiens
In short: (§2)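 Performed by NCI with the sulforhodamine B (SRB) method on its human tumour cell panel, using a 48-h drug incubation.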

LOX IMVI = assay: Cytotoxicity against NCI tumor panel, […] melanoma cancer cell line; format: functional, cell-based; conditions: Homo sapiens; in short: as §2
NCI-H322M = assay: Cytotoxicity against NCI tumor panel, NCI-H322M non small-cell lung cancer cell line; format: functional, cell-based; conditions: Homo sapiens; in short: as §2
Mus musculus [2] = species: Mus musculus; assay: Hematological effects in female CDF1 mice at the dose of 50 ug, in red blood cells; format: functional
In short: (§3)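 Non-tumor-bearing female CDF1 mice, 10 per group. Drugs were dissolved in DMSO, diluted in 30% DMSO/0.5% glucose, and given as a single ip dose on day 1 (doses per kg). Blood was sampled on day 27 for WBC, platelet, RBC and MCHC counts. Values are medians of 10 mice.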

Mus musculus [3] = species: Mus musculus; assay: Hematological effects in female CDF1 mice at the dose of 50 ug, in platelet cells; format: functional; in short: as §3
TK-10 = assay: Cytotoxicity against NCI tumor panel, TK10 renal cancer cell line; format: functional, cell-based; conditions: Homo sapiens; in short: as §2
SF-539 = assay: Cytotoxicity against NCI tumor panel, SF-539 CNS cancer cell line; format: functional, cell-based; conditions: Homo sapiens; in short: as §2
SK-MEL-5 = assay: Cytotoxicity against NCI tumor panel, SKMEL-5 melanoma cancer cell line; format: functional, cell-based; conditions: Homo sapiens; in short: as §2
Mus musculus [4] = assay: Antitumor activity in BDF1 male mice bearing L1210 Leukemia at a dose of 42 ug/kg; survivors for 30 days was reported; format: functional
In short: (§4)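 Male BDF1 mice, 4-6 weeks old, 6 per group, were given 10⁵ L1210 cells ip on day 0. Drug in DMF was diluted in 30% DMSO/0.5% glucose and given ip on days 1, 5 and 9. %ILS = (T/C − 1) × 100 on median survival of dying animals only; 30-day survivors noted separately. Group weight change was taken from day 0 to the lowest-weight day.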

MDA-N = assay: Cytotoxicity against NCI tumor panel, MDA-N breast cancer cell line; format: functional, cell-based; conditions: Homo sapiens; in short: as §2
DU-145 = assay: Cytotoxicity against NCI tumor panel, DU145 prostate cancer cell line; format: functional, cell-based; conditions: Homo sapiens
In short: (§5)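 NCI cell-line panel screen run by the National Cancer Institute; sulforhodamine B (SRB) readout after 48-h drug incubation.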

HCT-15 = assay: Cytotoxicity against NCI tumor panel, HCT-15 colon cancer cell line; format: functional, cell-based; conditions: Homo sapiens; in short: as §5
HOP-92 = assay: Cytotoxicity against NCI tumor panel, HOP-92 non small-cell lung cancer cell line; format: functional, cell-based; conditions: Homo sapiens; in short: as §5
KM12 = assay: Cytotoxicity against NCI tumor panel, KM12 colon cancer cell line; format: functional, cell-based; conditions: Homo sapiens; in short: as §2
Mus musculus [5] = assay: Antitumor activity in BDF1 male mice bearing L1210 Leukemia at a dose of 70 ug/kg; format: functional; in short: as §4
UO-31 = assay: Cytotoxicity against NCI tumor panel, U031 renal cancer cell line; format: functional, cell-based; conditions: Homo sapiens; in short: as §2
HT-29 = assay: Cytotoxicity against NCI tumor panel, HT-29 colon cancer cell line; format: functional, cell-based; conditions: Homo sapiens; in short: as §2
SNB-75 = assay: Cytotoxicity against NCI tumor panel, SNB-75 CNS cancer cell line; format: functional, cell-based; conditions: Homo sapiens; in short: as §2
SK-OV-3 = assay: cytotoxicity against NCI tumor panel, SK-OV-3 ovarian cancer cell line; format: functional, cell-based; conditions: Homo sapiens; in short: as §2
HCC 2998 = assay: Cytotoxicity against NCI tumor panel, HCC_2998 colon cancer cell line; format: functional, cell-based; conditions: Homo sapiens; in short: as §5
K562 = assay: Cytotoxicity against NCI tumor panel, K-562 leukemia cell line; format: functional, cell-based; conditions: Homo sapiens; in short: as §2
Mus musculus [6] = species: Mus musculus; assay: Body weight change between days 0 and the day when the animal weight was the lowest; format: functional; in short: as §4
NCI-H460 = assay: Cytotoxicity against NCI tumor panel, NCI-H460 non small-cell lung cancer cell line; format: functional, cell-based; conditions: Homo sapiens; in short: as §2
U-251 = assay: Cytotoxicity against NCI tumor panel, U251 CNS cancer cell line; format: functional, cell-based; conditions: Homo sapiens; in short: as §2
Mus musculus [7] = species: Mus musculus; assay: Mean corpuscular haemoglobin concentration; format: functional
In short: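 Non-tumour-bearing female CDF1 mice, 10 per group. Drug was dissolved in DMSO, diluted in 30% DMSO/0.5% glucose, and given as a single ip dose on day 1. Blood was sampled on day 27 for WBC, platelet, RBC and MCHC measurements. Values are medians of 10 mice, with saline or vehicle controls.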

Mus musculus [8] = assay: Antitumor activity in mice bearing B16BL6 melanoma at a dose of 50 ug/kg; survivors for 90 days was reported; format: functional; in short: as §1
UACC-62 = assay: Cytotoxicity against NCI tumor panel, UACC-62 melanoma cancer cell line; format: functional, cell-based; conditions: Homo sapiens; in short: as §2
SNB-19 = assay: Cytotoxicity against NCI tumor panel, SNB-19 CNS cancer cell line; format: functional, cell-based; conditions: Homo sapiens; in short: as §2
Mus musculus [9] = species: Mus musculus; assay: Hematological effects in female CDF1 mice at the dose of 50ug, in white blood cells; format: functional; in short: as §3
MDA-MB-435 = assay: Cytotoxicity against NCI tumor panel, MDA-MB-435 breast cancer cell line; format: functional, cell-based; conditions: Homo sapiens; in short: as §2
HL-60 = assay: Cytotoxicity against NCI tumor panel, HL-60(TB) leukemia cell line; format: functional, cell-based; conditions: Homo sapiens; in short: as §5
786-0 = assay: Cytotoxicity against NCI tumor panel, 786-0 renal cancer cell line; format: functional, cell-based; conditions: Homo sapiens; in short: as §5
Mus musculus [10] = species: Mus musculus; assay: Mice bearing B16BL6 leukemia at a dose 100; format: functional; conditions: in the assay text read “melanoma” for “leukemia”
In short: (§6)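 Female BDF1 mice (4-6 weeks old, 8 per group) were inoculated ip with 10⁶ B16BL6 melanoma cells on day 0. Drugs in dimethylacetamide were diluted in DMA:Cremophor:water (1:5:44) and given ip at 0.1 mL on days 1, 5 and 9 (doses per kg). Read-outs were %ILS = (T/C − 1) × 100 on median survival of dying animals only, mean body weight change from day 1 to day 10 (g/mouse), and 90-day survivors.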

A498 = assay: Cytotoxicity against NCI tumor panel, A-498 renal cancer cell line; format: functional, cell-based; conditions: Homo sapiens; in short: as §5
ACHN = assay: Cytotoxicity against NCI tumor panel, ACHN renal cancer cell line; format: functional, cell-based; conditions: Homo sapiens; in short: as §5
Mus musculus [11] = assay: Antitumor activity in BDF1 male mice bearing L1210 Leukemia at a dose of 25 ug/kg; survivors for 30 days was reported; format: functional; in short: as §4
IGROV-1 = assay: Cytotoxicity against NCI tumor panel, IGROV1 ovarian cancer cell line; format: functional, cell-based; conditions: Homo sapiens; in short: as §2
COLO 205 = assay: Cytotoxicity against NCI tumor panel, COLO 205 colon cancer cell line; format: functional, cell-based; conditions: Homo sapiens; in short: as §5
CCRF-CEM = assay: Cytotoxicity against NCI tumor panel, CCRF-CEM leukemia cell line; format: functional, cell-based; conditions: Homo sapiens; in short: as §5
Mus musculus [12] = species: Mus musculus; assay: Mean body weight change between 1-10 days; format: functional; in short: as §6
OVCAR-3 = assay: Cytotoxicity against NCI tumor panel, OVCAR-3 ovarian cancer cell line; format: functional, cell-based; conditions: Homo sapiens; in short: as §2
HOP-62 = assay: Cytotoxicity against NCI tumor panel, HOP-62 non small-cell lung cancer cell line; format: functional, cell-based; conditions: Homo sapiens; in short: as §5
Mus musculus [13] = assay: Antitumor activity in mice bearing B16BL6 melanoma at a dose of 100 ug/kg; survivors for 90 days was reported; format: functional; in short: as §1
MDA-MB-231 = assay: Cytotoxicity against NCI tumor panel, MDA-MB-231/ATCC breast cancer cell line; format: functional, cell-based; conditions: Homo sapiens; in short: as §2
T47D = assay: cytotoxicity against NCI tumor panel, T-47D breast cancer cell line; format: functional, cell-based; conditions: Homo sapiens; in short: as §2

`CC(=O)Nc1ccc2[nH]c(C(=O)Nc3ccc4[nH]c(C(=O)N5CC(CCl)c6c5cc(O)c5ccccc65)cc4c3)cc2c1` (stereo unspecified) was tested, and the ILS at 0.05 mg/kg (Mus musculus [1]) was 59%, the IC50 (Hs-578T) was 1.63 nM and the IC50 (LOX IMVI) was 0.577 nM. The IC50 (NCI-H322M) was 2.13 nM, the RBC (Mus musculus [2]) was 8.72 10e6 ul-1 and the Platelet (Mus musculus [3]) was 1.1 10e6 ul-1. For the same compound, the IC50 (TK-10) was 3.13 nM, the IC50 (SF-539) was 1.24 nM and the IC50 (SK-MEL-5) was 1.11 nM. The No. of survivors (Mus musculus [4]) was 0, the IC50 (MDA-N) was 2.22 nM and the IC50 (DU-145) was 0.982 nM. The IC50 (HCT-15) was > 10 nM, the IC50 (HOP-92) was 2.11 nM and the IC50 (KM12) was 1.78 nM. The No. of survivors (Mus musculus [5]) was 1, the IC50 (UO-31) was 4.05 nM and the IC50 (HT-29) was 1.34 nM. The IC50 (SNB-75) was 0.513 nM, the IC50 (SK-OV-3) was 4.33 nM and the IC50 (HCC 2998) was 4.03 nM. The IC50 (K562) was 3.76 nM, the Weight (Mus musculus [6]) was 23% and the IC50 (NCI-H460) was 1.48 nM. The IC50 (U-251) was 0.719 nM, the MCHC (Mus musculus [7]) was 36.7 g/dL and the No. of survivors (Mus musculus [8]) was 0. For the same compound, the IC50 (UACC-62) was 0.419 nM, the IC50 (SNB-19) was 2.59 nM and the WBC (Mus musculus [9]) was 13.1 10e3 ul-1. For the same compound, the IC50 (MDA-MB-435) was 1.86 nM, the IC50 (HL-60) was 1.4 nM and the IC50 (786-0) was 1.66 nM. The Dose (Mus musculus [10]) was 0.1 mg/kg, the IC50 (A498) was 3.95 nM and the IC50 (ACHN) was 1.28 nM. It also gave a No. of survivors (Mus musculus [11]) of 0, an IC50 (IGROV-1) of 1.01 nM and an IC50 (COLO 205) of 2.99 nM. The IC50 (CCRF-CEM) was 3.14 nM, the Weight (Mus musculus [12]) was 1.1 g and 0.3 g and 0.9 g and the IC50 (OVCAR-3) was 3.51 nM. The IC50 (HOP-62) was 1.25 nM, the No. of survivors (Mus musculus [13]) was 1 and the IC50 (MDA-MB-231) was 5.97 nM. It also gave an IC50 (T47D) of 1.68 nM.
